From PubChem
FN deposition inh: fibronectin deposition inhibition; hit rate 0.086% among 350,000; AH1F fibroblasts, Alexa488-fibronectin deposition fluorescence, overnight; inhibition, % at 12.6 µM;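 active means mean inhibition across replicates of 30% or more, regardless of how many single replicates reach that level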;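 further: positive control wells lacked labelled fibronectin entirely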
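Assay system: AH1F fibroblasts assembling fluorescent fibronectin matrix; Amount: 10000 AH1F cells per well; Buffer or medium: DMEM, 2% serum; Probe or stimulus: Alexa488-fibronectin, 24 nM final in well; Doses: single compound dose, delivered by pin transfer; Incubation: 1 h adhesion, overnight exposure; Measured by: fluorescence 485/525 nm; Read-out: fibronectin deposition inhibition.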
DENV2 CPE rescue: DENV2-induced cell death inhibition; AID 651640; DENV2-infected cells, cytopathic effect rescue, plate reader; CPE inhibition, % at 9.99 µM; hit rate 1.7% among 350,000; in the data active means CPE inhibition above about 20%, passing the limit was not always enough; tested in BHK-21 cells;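 further: 0% = median of neutral control wells and 100% = median of positive control wells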
FGF22 binding: FGF22 (human) thermal shift binding; recombinant FGF22 thermal shift, SYPRO orange fluorescence; percent of sucrose octasulfate shift, DMSO zero; activity (Tm shift, normalised), % at 9.99 µM; hit rate 1.5% among 340,000;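 active means mean Tm shift, scaled 0 neutral to 100 positive control, at about 1.3% or above, every replicate too, limit read from the data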
Target sequence (Q9HCT0 whole entry, looked up): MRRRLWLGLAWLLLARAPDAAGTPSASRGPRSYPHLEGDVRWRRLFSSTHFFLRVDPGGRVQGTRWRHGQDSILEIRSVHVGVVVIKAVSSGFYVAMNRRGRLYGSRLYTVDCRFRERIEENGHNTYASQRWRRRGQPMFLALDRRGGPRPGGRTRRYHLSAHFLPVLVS
Xi reactivation: reactivates the inactive X chromosome in mouse fibroblasts. activation, % at 7.58 µM. XiGFP mouse fibroblasts, % GFP-positive cells imaging, 3 d; cells co-treated with 5-aza-dC sensitizer; scaled so ellipticine positive control = 100%. hit rate 0.055% among 360,000;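 active means mean normalized replicate activation at least 10% and every replicate at or above 10%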;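 further: 0% = median of on-plate neutral control wells and 100% = ellipticine 6 µM median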
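material = 68-5-11 XiGFP fibroblast line | medium = DMEM plus 5-aza-dC sensitizer | schedule = 3 days compound exposure | benchmarks = positive control ellipticine, 6 µM final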
ARNT-TACC3 inh: disrupts binding between human ARNT and TACC3. AlphaScreen His-ARNT PAS-B/GST-TACC3 binding, luminescence; TACC3 fragment carries E629A point mutation. inhibition, % at 9.99 µM. hit rate 0.66% among 390,000. AID 623870;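 active means mean inhibition of replicates at least 50% and at least half of replicates each reaching 50%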;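 further: 0% = complete ARNT plus TACC3 wells and 100% = ARNT alone without TACC3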
SIRT5 inh: inhibitors of human sirtuin-5 desuccinylase. Q9NXA8. Purified SirT5, succinyl-peptide AMC, trypsin-coupled fluorescence. inhibition, % at 15 µM. hit rate 1.1% among 330,000; in the data active means inhibition above about 15%
Target sequence (Q9NXA8 whole entry, looked up): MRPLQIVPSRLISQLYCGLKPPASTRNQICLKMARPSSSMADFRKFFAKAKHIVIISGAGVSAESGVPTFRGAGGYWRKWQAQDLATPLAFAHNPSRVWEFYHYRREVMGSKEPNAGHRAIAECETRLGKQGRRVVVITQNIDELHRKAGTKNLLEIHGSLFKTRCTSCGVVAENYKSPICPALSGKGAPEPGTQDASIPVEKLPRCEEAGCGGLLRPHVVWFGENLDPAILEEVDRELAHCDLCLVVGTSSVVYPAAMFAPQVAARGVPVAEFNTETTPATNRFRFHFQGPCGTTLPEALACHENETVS
Starred values were filed as active, the others as inactive. Rows were chosen to be rich in hits. Some 3.8% of all compounds tested hit in one or more screens of this group.

Results for Cc1ccc(S(=O)(=O)N(C)C[C@@H]2OCCCC[C@H](C)Oc3ccc(NS(=O)(=O)c4c(C)noc4C)cc3C(=O)N([C@@H](C)CO)C[C@H]2C)cc1 ?
FN deposition inh: 1; DENV2 CPE rescue: -3; FGF22 binding: 0; Xi reactivation: 0; ARNT-TACC3 inh: 5; SIRT5 inh: 5

Results for CC(Oc1ccccc1)C(=O)Nc1nc(-c2ccccn2)cs1 (centres undefined) ?
FN deposition inh: 6; DENV2 CPE rescue: 1; FGF22 binding: 0; Xi reactivation: 0; ARNT-TACC3 inh: 68*; SIRT5 inh: 1

What do the screens show for `CO[C@@H]1CN(C)C(=O)c2ccc(NC(=O)Cc3ccccc3)cc2OC[C@@H](C)NC[C@@H]1C`?
FN deposition inh: -14; DENV2 CPE rescue: 2; FGF22 binding: 0; Xi reactivation: 0; ARNT-TACC3 inh: -1; SIRT5 inh: -2

Results for O=C1c2cccc3c(N4CCCCC4)ccc(c23)C(=O)N1CCO ?
FN deposition inh: -3; ARNT-TACC3 inh: -23

What do the screens show for `C[C@H](CO)N1C[C@H](C)[C@H](CN(C)Cc2ccncc2)Oc2cc(Br)ccc2S1(=O)=O`?
FN deposition inh: 15; DENV2 CPE rescue: 7; FGF22 binding: 0; Xi reactivation: 0; ARNT-TACC3 inh: 6; SIRT5 inh: 15*

Results for COc1cccc(NC(=O)N[C@H]2CC[C@@H](CC(=O)NCc3ccncn3)O[C@H]2CO)c1 ?
FN deposition inh: -5; DENV2 CPE rescue: -4; FGF22 binding: 0; Xi reactivation: 0; ARNT-TACC3 inh: 2; SIRT5 inh: -10

Results for COc1cc(C2c3[nH]c4ccccc4c3CCN2Cc2cn(C)nc2C)ccc1F (centres undefined) ?
FN deposition inh: 8; DENV2 CPE rescue: -4; FGF22 binding: 0; Xi reactivation: 0; ARNT-TACC3 inh: -3; SIRT5 inh: -2

How did COc1ccc(S(=O)(=O)Nc2ccc3c(c2)C(=O)N([C@@H](C)CO)C[C@H](C)[C@H](CN(C)S(=O)(=O)c2ccccc2)OCCCC[C@@H](C)O3)cc1 do in these assays?
DENV2 CPE rescue: 8; FGF22 binding: 0; Xi reactivation: 0; SIRT5 inh: 15*

How did COc1ccc2c3c(n(C)c2c1)[C@H](CO)N(S(=O)(=O)c1cn(C)cn1)CC31CCN(C)CC1 do in these assays?
FN deposition inh: -11; DENV2 CPE rescue: 32*; FGF22 binding: 0; Xi reactivation: 0; SIRT5 inh: -3

How did C[C@@H]1CN([C@H](C)CO)C(=O)c2cccc(NC(=O)Nc3ccc4c(c3)OCO4)c2O[C@H]1CN(C)S(=O)(=O)c1cn(C)cn1 do in these assays?
FN deposition inh: -7; DENV2 CPE rescue: 7; FGF22 binding: 1; Xi reactivation: 0; ARNT-TACC3 inh: 0; SIRT5 inh: 1

How did CCS(=O)(=O)N1CCCCN2[C@H](CO)[C@@H](c3ccc(-c4cccc(C#N)c4)cc3)[C@@H]2C1 do in these assays?
DENV2 CPE rescue: 5; FGF22 binding: 0; Xi reactivation: 0; ARNT-TACC3 inh: 34; SIRT5 inh: -23

Results for CN(C)C(=O)C[C@@H]1CC[C@@H](NC(=O)NC2CCCCC2)[C@@H](CO)O1 ?
FN deposition inh: -2; FGF22 binding: 0; Xi reactivation: 0; ARNT-TACC3 inh: -5; SIRT5 inh: 10

What do the screens show for `CCC(=O)N[C@H]1C=C[C@H](CC(=O)NCc2ccc(OC)cc2)O[C@H]1CO`?
FN deposition inh: 2; DENV2 CPE rescue: -3; Xi reactivation: -1; ARNT-TACC3 inh: -18; SIRT5 inh: 1

What do the screens show for `COc1ccc(S(=O)(=O)N(C)C[C@@H]2OCCCC[C@@H](C)Oc3ccc(NS(=O)(=O)c4ccc(C)cc4)cc3C(=O)N([C@@H](C)CO)C[C@H]2C)cc1`?
DENV2 CPE rescue: -2; FGF22 binding: 0; Xi reactivation: 0; ARNT-TACC3 inh: -11; SIRT5 inh: 17*

What do the screens show for `Cc1ccc(-c2n[nH]c(=S)n2C)cc1`?
ARNT-TACC3 inh: -5

Results for Cc1ccc(C)c(NC(=O)Cn2nc([N+](=O)[O-])c(Br)c2C)c1 ?
FN deposition inh: -4; DENV2 CPE rescue: -3; FGF22 binding: 0; Xi reactivation: 0; ARNT-TACC3 inh: -2; SIRT5 inh: 33*

How did CC1CCN(CCOc2ccc(OCc3ccccc3)cc2)CC1 do in these assays?
FN deposition inh: 1; DENV2 CPE rescue: 36*; FGF22 binding: 0; Xi reactivation: 0; ARNT-TACC3 inh: 6
